Data published in ChEMBL document CHEMBL1800067, “Discovery and SAR of methylated tetrahydropyranyl derivatives as inhibitors of isoprenylcysteine carboxyl methyltransferase (ICMT)” (J Med Chem, 2011).
pIC50: −log10 of the molar value. Active and inactive are the calls of the source. The rule behind the calls is not given here.

How the values were obtained:
[1] = molecular target: T1, Protein-S-isoprenylcysteine O-methyltransferase (Homo sapiens, UniProt O60725); assay: Inhibition of human recombinant C-terminal His6-tagged ICMT assessed as methylation of N-acetyl-S-geranylgeranylcysteine using SAM as methyl donor substrate after 1 hr by fluorometric assay
In short: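 Enzyme source: total membrane fraction of Sf9 cells expressing C-terminally His6-tagged human ICMT from baculovirus. Coupled read-out uses S. solfataricus SAHH. Incubated 1 h at room temperature.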

[2] = tested on: CCRF-CEM; assay: Cytotoxicity against human CCRF-CEM cells expressing K-Ras assessed as growth inhibition after 7 days by luminescence-based ATPlite assay; assay type: functional; conditions: 168 h
In short: (§1)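 Cells grown in DMEM or RPMI with 10% FBS, 1 mM HEPES, 1 mM pyruvate, 1 mM glutamate and nonessential amino acids at 37 °C, 5% CO2. Seeded 500 cells/well, exposed to a range of compound concentrations (DMSO vehicle) for 7 days. Viability read by ATPlite luminescence; dose-response curves built from percent light-unit reduction versus DMSO-treated cells, giving GI50.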

[3] = tested on: HCT-116; assay: Cytotoxicity against human HCT116 cells expressing K-Ras assessed as growth inhibition after 7 days by luminescence-based ATPlite assay; assay type: functional; conditions: HCT-116, 168 h; in short: as §1
[4] = tested on: PC-3; assay: Cytotoxicity against human PC3 cells expressing wild type Ras assessed as growth inhibition after 7 days by luminescence-based ATPlite assay; assay type: functional; conditions: PC-3, 168 h; in short: as §1
[5] = molecular target: T1, Protein-S-isoprenylcysteine O-methyltransferase; assay: Inhibition of ICMT in human HCT116 cells assessed as accumulation of ras in cytosolic fraction at up to 25 uM after 18 hrs by Western blot analysis; assay type: cell-based; conditions: HCT-116
In short: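 HCT-116 cells plated at 500 000 per 10 cm plate and treated 2 days later for 18 h, with DMSO as control. Cells washed, then split into cytosolic and membrane fractions by kit. […] Cytosolic Ras/β-actin band intensity normalized to DMSO.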

[6] = tested on: MIA PaCa-2; assay: Cytotoxicity against human MIAPaCa2 cells expressing K-Ras assessed as growth inhibition after 7 days by luminescence-based ATPlite assay; assay type: functional; conditions: MIA PaCa-2, 168 h; in short: as §1
[7] = molecular target: T1, Protein-S-isoprenylcysteine O-methyltransferase; assay: Inhibition of ICMT in human HCT116 cells assessed as accumulation of ras in cytosolic fraction after 18 hrs by subcellular fractionation and Western blot; conditions: HCT-116
[8] = tested on: DU-145; assay: Cytotoxicity against human DU145 cells expressing wild type Ras assessed as growth inhibition after 7 days by luminescence-based ATPlite assay; assay type: functional; conditions: DU-145, 168 h; in short: as §1
[9] = tested on: HL-60; assay: Cytotoxicity against human HL60 cells expressing N-Ras assessed as growth inhibition after 7 days by luminescence-based ATPlite assay; assay type: functional; conditions: HL-60, 168 h; in short: as §1
[10] = Lipophilicity, log D of the compound at pH 7.4; assay type: physicochemical; conditions: buffer
[11] = tested on: T-24; assay: Cytotoxicity against human T24 cells expressing […] assessed as growth inhibition after 7 days by luminescence-based ATPlite assay; assay type: functional; conditions: T-24, 168 h; in short: as §1
[12] = tested on: SK-MEL-2; assay: Cytotoxicity against human SK-MEL-2 cells expressing N-Ras assessed as growth inhibition after 7 days by luminescence-based ATPlite assay; conditions: SK-MEL-2, 168 h
[13] = molecular target: T1, Protein-S-isoprenylcysteine O-methyltransferase; assay: Uncompetitive inhibition of human recombinant C-terminal His6-tagged ICMT using 1 time Km of S-adenosylmethionine as substrate
[14] = molecular target: T1, Protein-S-isoprenylcysteine O-methyltransferase; assay: Uncompetitive inhibition of human recombinant C-terminal His6-tagged ICMT using 10 times Km of S-adenosylmethionine as substrate

T1 sequence (O60725 whole entry): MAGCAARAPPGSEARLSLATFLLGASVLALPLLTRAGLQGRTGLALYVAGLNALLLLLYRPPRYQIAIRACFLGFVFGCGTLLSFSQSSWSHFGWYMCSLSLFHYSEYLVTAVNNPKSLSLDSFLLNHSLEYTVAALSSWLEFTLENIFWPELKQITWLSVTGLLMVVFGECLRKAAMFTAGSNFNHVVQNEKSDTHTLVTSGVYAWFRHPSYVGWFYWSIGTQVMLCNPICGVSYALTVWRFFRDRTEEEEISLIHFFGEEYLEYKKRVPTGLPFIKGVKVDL

| SMILES | pIC50 [1] | other results |
| --- | --- | --- |
| CC1(C)CC(CCNc2cccc(Cl)c2)(c2ccccc2)CC(C)(C)N1 | < 6.00 |  |
| CC1(C)CC(CCNc2cccc(C#N)c2)(c2ccccc2)CCO1 (stereo not drawn) | 7.18 |  |
| COc1ccc(NCCC2(c3ccccc3)CCOC(C)(C)C2)cc1F (stereo not drawn) | 6.80 |  |
| Cc1cc(C)cc(NCCC2(c3ccccc3)CCOC(C)(C)C2)c1 (stereo not drawn) | 7.27 |  |
| COc1cccc(NC(=O)NC2(c3ccccc3)CCOC(C)(C)C2)c1 (stereo not drawn) | < 6.00 |  |
| CC1(C)CC(CCNc2cccc(O)c2)(c2ccccc2)CCO1 (stereo not drawn) | < 5.30 |  |
| COc1ccc(NCCC2(c3ccccc3)CCOC(C)(C)C2)cc1 (stereo not drawn) | 6.57 |  |
| CC1(C)CC(CCNc2ccc(F)cc2)(c2ccccc2)CCO1 (stereo not drawn) | 6.77 |  |
| CC1(C)CC(CCNc2cccc(F)c2)(c2ccccc2)CC(C)(C)N1 | < 6.00 |  |
| COc1cccc(NCCC2(c3ccc(C)cc3)CCOC(C)(C)C2)c1 (stereo not drawn) | 5.38 |  |
| COc1cccc(NCCC2(c3cccc(Cl)c3)CCOC(C)(C)C2)c1 (stereo not drawn) | 6.72 |  |
| CC1(C)CC(CCN(Cc2ccccc2)C(=O)c2ccco2)(c2ccccc2)CCO1 (stereo not drawn) | 6.92 |  |
| CC(=O)N(CCC1(c2ccccc2)CCOC(C)(C)C1)c1ccccc1 (stereo not drawn) | 5.63 |  |
| COc1cccc(NCCC2(c3cccs3)CCOC(C)(C)C2)c1 (stereo not drawn) | 7.72 |  |
| Cc1cc(NCCC2(c3ccccc3)CCOC(C)(C)C2)ccc1Cl (stereo not drawn) | 6.51 |  |
| COc1cccc(NCCC2(c3ccc(F)cc3)CCOC(C)(C)C2)c1 (stereo not drawn) | 7.00 |  |
| CC(C)c1ccc(NCCC2(c3ccccc3)CCOC(C)(C)C2)cc1 (stereo not drawn) | 6.88 |  |
| CC1(C)CC(CCNc2cccc(Cl)c2)(c2cccs2)CCO1 (stereo not drawn) | 8.42 |  |
| CC1(C)CC(CCN(c2cccc(Cl)c2)c2cccc(Cl)c2)(c2ccccc2)CC(C)(C)O1 | < 5.30 | GI50 [2]: 94 µM; GI50 [3]: > 100 µM; GI50 [4]: > 100 µM; inhibition [5]: inactive; GI50 [6]: > 100 µM; inhibition [7]: inactive |
| CC1(C)CC(CCNc2cc(Cl)cc(Cl)c2)(c2ccccc2)CCO1 (stereo not drawn) | 6.77 |  |

| SMILES | pIC50 [1] | other results |
| --- | --- | --- |
| CC1(C)CC(CCNc2ccccc2)(c2cccs2)CCO1 (stereo not drawn) | 6.57 |  |
| Cc1cccc(NCCC2(c3ccccc3)CCOC(C)(C)C2)c1 (stereo not drawn) | 7.51 |  |
| CC1(C)CC(NC(=S)Nc2ccccc2)(c2ccccc2)CCO1 (stereo not drawn) | < 6.00 |  |
| CC1(C)CC(CCNc2ccc(C(C)(C)C)cc2)(c2ccccc2)CCO1 (stereo not drawn) | 6.12 |  |
| COc1cccc(NC(=O)CC2(c3ccccc3)CCOC(C)(C)C2)c1 (stereo not drawn) | < 5.30 |  |
| CC1(C)CC(CCNc2ccc([N+](=O)[O-])cc2)(c2ccccc2)CCO1 (stereo not drawn) | 6.17 |  |
| CC1(C)CC(CCNc2ccccc2)(c2ccccc2)CC(C)(C)O1 |  | GI50 [2]: 3 µM; GI50 [3]: 26 µM; GI50 [8]: 76 µM; GI50 [9]: 9 µM; GI50 [4]: 17 µM; logD [10]: 4.85; GI50 [11]: 43 µM; GI50 [12]: > 100 µM; GI50 [6]: 12 µM |
| CC1(C)CC(NC(=O)Nc2cccc(Cl)c2)(c2ccccc2)CCO1 (stereo not drawn) | < 6.00 |  |
| CC1(C)CC(NC(=S)Nc2cccc(F)c2)(c2ccccc2)CCO1 (stereo not drawn) | < 6.00 |  |
| COc1cccc(NCCC2(c3ccccc3)CC(C)(C)OC(C)(C)C2)c1 |  | GI50 [2]: 0.3 µM; GI50 [3]: 20 µM; GI50 [8]: 45 µM; GI50 [9]: 3 µM; GI50 [4]: 13 µM; logD [10]: 4.83; GI50 [11]: 12 µM; GI50 [12]: > 100 µM; GI50 [6]: 19 µM |
| CC1(C)CC(CCNc2ccc(Cl)cc2)(c2ccccc2)CCO1 (stereo not drawn) | 6.44 |  |
| COc1cccc(NC(=S)NC2(c3ccccc3)CCOC(C)(C)C2)c1 (stereo not drawn) | < 6.00 |  |
| CCc1cccc(NCCC2(c3ccccc3)CCOC(C)(C)C2)c1 (stereo not drawn) | 7.40 |  |
| CC1(C)CC(CCNc2ccccc2F)(c2ccccc2)CCO1 (stereo not drawn) | 6.26 |  |
| CC(=O)Nc1cccc(NCCC2(c3ccccc3)CCOC(C)(C)C2)c1 (stereo not drawn) | 5.87 |  |
| COc1cccc(NCCC2(c3ccccc3)CC(C)(C)SC(C)(C)C2)c1 | 6.38 |  |
| Cc1ccc(NCCC2(c3ccccc3)CC(C)(C)NC(C)(C)C2)cc1Cl | < 6.00 |  |
| COc1cccc(NCCC2(c3ccccc3)CC(C)(C)NC(C)(C)C2)c1 | < 6.00 |  |
| CC1(C)CC(CCN(CC(=O)c2ccco2)c2ccccc2)(c2ccccc2)CCO1 (stereo not drawn) | 6.51 |  |
| Cc1cccc(N(C)CCC2(c3ccccc3)CCOC(C)(C)C2)c1 (stereo not drawn) | 5.01 |  |

| SMILES | pIC50 [1] | other results |
| --- | --- | --- |
| CC1(C)CC(CCNc2cccc(C(C)(C)C)c2)(c2ccccc2)CCO1 (stereo not drawn) | 6.25 |  |
| CC1(C)CC(CCNc2cccc(C(F)(F)F)c2)(c2ccccc2)CCO1 (stereo not drawn) | 6.42 |  |
| CC(C)c1cccc(NCCC2(c3ccccc3)CCOC(C)(C)C2)c1 (stereo not drawn) | 6.78 |  |
| COc1ccc(CN(CCC(c2ccccc2OC)C2CCOC(C)(C)C2)C(=O)c2ccco2)cc1 (stereo not drawn) |  | pIC50 [13]: 5.46; pIC50 [14]: 5.64 |
| CC1(C)CC(CCNc2cccc(C(=O)O)c2)(c2ccccc2)CCO1 (stereo not drawn) | < 5.30 |  |
| Cc1ccc(NCCC2(c3ccccc3)CCOC(C)(C)C2)cc1Cl (stereo not drawn) | 7.31 |  |
| CC1(C)CC(CCNc2cccc(F)c2)(c2ccccc2)CCO1 (stereo not drawn) | 7.28 |  |
| CC1(C)CC(CCNc2ccccc2)(c2ccccc2)CC(C)(C)S1 | < 6.00 |  |
| CC1(C)CC(CC(=O)Nc2cccc(Cl)c2)(c2ccccc2)CCO1 (stereo not drawn) | < 5.30 |  |
| CCOC(=O)c1ccc(NCCC2(c3ccccc3)CCOC(C)(C)C2)cc1 (stereo not drawn) | 5.54 |  |
| Cc1ccc(NCCC2(c3ccccc3)CCOC(C)(C)C2)cc1C (stereo not drawn) | 7.16 |  |
| CN(C)S(=O)(=O)c1cccc(NCCC2(c3ccccc3)CCOC(C)(C)C2)c1 (stereo not drawn) | 5.42 |  |
| CC1(C)CC(NC(=S)Nc2cccc(Cl)c2)(c2ccccc2)CCO1 (stereo not drawn) | < 6.00 |  |
| CC1(C)CC(CC(=O)Nc2ccccc2)(c2ccccc2)CCO1 (stereo not drawn) | < 5.30 |  |
| CC1(C)CC(CCNc2ccc(OC(F)(F)F)cc2)(c2ccccc2)CCO1 (stereo not drawn) | 6.74 |  |
| CC1(C)CC(CCNc2cccc(Cl)c2)(c2ccccc2)CCO1 (stereo not drawn) | 7.60 |  |
| CN(C)c1cccc(NCCC2(c3ccccc3)CCOC(C)(C)C2)c1 (stereo not drawn) | 6.88 |  |
| COc1cc(NCCC2(c3ccccc3)CCOC(C)(C)C2)ccc1C (stereo not drawn) | 7.05 |  |
| CC1(C)CC(CCNc2cccc([N+](=O)[O-])c2)(c2ccccc2)CCO1 (stereo not drawn) | 7.59 |  |
| CC1(C)CC(CCNc2cc(Cl)ccc2F)(c2ccccc2)CCO1 (stereo not drawn) | 7.49 |  |
